Publication PMC7935732 (Targeted Oncology, 2021)

Test system: Chinese patients with advanced and/or metastatic cancers
Experiment: Safety and tolerability
Type: in vivo, human
Outline: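 Safety set: all patients with ≥ 1 dose. Patient-reported AEs were collected during treatment; chemistry, hematology and urinalysis were done at protocol time points. Laboratory and non-laboratory AEs were graded by CTCAE v4.0 and summarized by cohort.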

CCN1CCN(Cc2ccc(Nc3ncc(F)c(-c4cc(F)c5nc(C)n(C(C)C)c5c4)n3)nc2)CC1 [abemaciclib]
Grade 5 TEAE of respiratory failure (150 mg cohort): ^aOne patient reported Grade 5 TEAE of respiratory failure in 150 mg cohort | Patients who discontinued study treatment due to leukopenia (150 mg cohort): 1 patient | Patients with dose reduction from 150 to 100 mg during Cycle 1 (150 mg cohort): 5 patients | Alanine aminotransferase increased, TEAE any grade (150 mg every 12 h (n = 12)): 5 (41.7) n (%) | Anemia, TEAE any grade (150 mg every 12 h (n = 12)): 7 (58.3) n (%) | Bilirubin increased, TEAE any grade (150 mg every 12 h (n = 12)): 4 (33.3) n (%) | Blood creatinine increased, TEAE any grade (150 mg every 12 h (n = 12)): 6 (50.0) n (%) | Cough, TEAE any grade (150 mg every 12 h (n = 12)): 4 (33.3) n (%) | Decreased appetite, TEAE any grade (150 mg every 12 h (n = 12)): 9 (75.0) n (%) | Diarrhea, TEAE any grade (150 mg every 12 h (n = 12)): 9 (75.0) n (%) | Leukopenia (white blood cell count decreased), TEAE any grade (150 mg every 12 h (n = 12)): 9 (75.0) n (%) | Localized edema, TEAE any grade (150 mg every 12 h (n = 12)): 3 (25.0) n (%) | Malaise, TEAE any grade (150 mg every 12 h (n = 12)): 7 (58.3) n (%) | Nausea, TEAE any grade (150 mg every 12 h (n = 12)): 3 (25.0) n (%) | Neutropenia (neutrophil count decreased), TEAE any grade (150 mg every 12 h (n = 12)): 10 (83.3) n (%) | Patients with ≥ 1 TEAE (any grade) (150 mg every 12 h (n = 12)): 12 (100.0) n (%) | Thrombocytopenia (platelet count decreased), TEAE any grade (150 mg every 12 h (n = 12)): 6 (50.0) n (%) | Vomiting, TEAE any grade (150 mg every 12 h (n = 12)): 4 (33.3) n (%) | Patients reporting SAE of pulmonary embolism (200 mg cohort): 3 patients | Patients reporting SAE of urinary tract infection (200 mg cohort): 1 patient | Patients with dose reduction from 200 to 150 mg during Cycle 1 (200 mg cohort): 2 patients | Alanine aminotransferase increased, TEAE any grade (200 mg every 12 h (n = 13)): 2 (15.4) n (%) | Anemia, TEAE any grade (200 mg every 12 h (n = 13)): 5 (38.5) n (%) | Bilirubin increased, TEAE any grade (200 mg every 12 h (n = 13)): 1 (7.7) n (%) | Blood creatinine increased, TEAE any grade (200 mg every 12 h (n = 13)): 8 (61.5) n (%) | Cough, TEAE any grade (200 mg every 12 h (n = 13)): 4 (30.8) n (%) | Decreased appetite, TEAE any grade (200 mg every 12 h (n = 13)): 6 (46.2) n (%) | Diarrhea, TEAE any grade (200 mg every 12 h (n = 13)): 11 (84.6) n (%) | Leukopenia (white blood cell count decreased), TEAE any grade (200 mg every 12 h (n = 13)): 7 (53.8) n (%) | Localized edema, TEAE any grade (200 mg every 12 h (n = 13)): 2 (15.4) n (%) | Malaise, TEAE any grade (200 mg every 12 h (n = 13)): 6 (46.2) n (%) | Nausea, TEAE any grade (200 mg every 12 h (n = 13)): 6 (46.2) n (%) | Neutropenia (neutrophil count decreased), TEAE any grade (200 mg every 12 h (n = 13)): 9 (69.2) n (%) | Patients with ≥ 1 TEAE (any grade) (200 mg every 12 h (n = 13)): 13 (100.0) n (%) | Thrombocytopenia (platelet count decreased), TEAE any grade (200 mg every 12 h (n = 13)): 5 (38.5) n (%) | Vomiting, TEAE any grade (200 mg every 12 h (n = 13)): 4 (30.8) n (%) | Anemia TEAE (Grade 3, 150 mg (n = 12)): 2 (16.7) n (%) | Blood bilirubin increased TEAE (Grade 3, 150 mg (n = 12)): 1 (8.3) n (%) | Diarrhea TEAE (Grade 3, 150 mg (n = 12)): 1 (8.3) n (%) | Embolism TEAE (Grade 3, 150 mg (n = 12)): 1 (8.3) n (%) | Hyponatraemia TEAE (Grade 3, 150 mg (n = 12)): 2 (16.7) n (%) | Leukopenia (white blood cell count decreased) TEAE (Grade 3, 150 mg (n = 12)): 0 n (%) | Lung infection TEAE (Grade 3, 150 mg (n = 12)): 1 (8.3) n (%) | Malaise TEAE (Grade 3, 150 mg (n = 12)): 1 (8.3) n (%) | Muscular weakness TEAE (Grade 3, 150 mg (n = 12)): 1 (8.3) n (%) | Neutropenia (neutrophil count decreased) TEAE (Grade 3, 150 mg (n = 12)): 5 (41.7) n (%) | Patients with ≥ 1 TEAE of Grade ≥ 3 (Grade 3, 150 mg (n = 12)): 8 (66.7) n (%) | Thrombocytopenia (platelet count decreased) TEAE (Grade 3, 150 mg (n = 12)): 3 (25.0) n (%) | Vomiting TEAE (Grade 3, 150 mg (n = 12)): 0 n (%) | Anemia TEAE (Grade 3, 200 mg (n = 13)): 0 n (%) | Blood bilirubin increased TEAE (Grade 3, 200 mg (n = 13)): 0 n (%) | Diarrhea TEAE (Grade 3, 200 mg (n = 13)): 3 (23.1) n (%) | Embolism TEAE (Grade 3, 200 mg (n = 13)): 0 n (%) | Hyponatraemia TEAE (Grade 3, 200 mg (n = 13)): 0 n (%) | Leukopenia (white blood cell count decreased) TEAE (Grade 3, 200 mg (n = 13)): 3 (23.1) n (%) | Lung infection TEAE (Grade 3, 200 mg (n = 13)): 0 n (%) | Malaise TEAE (Grade 3, 200 mg (n = 13)): 0 n (%) | Muscular weakness TEAE (Grade 3, 200 mg (n = 13)): 0 n (%) | Neutropenia (neutrophil count decreased) TEAE (Grade 3, 200 mg (n = 13)): 3 (23.1) n (%) | Patients with ≥ 1 TEAE of Grade ≥ 3 (Grade 3, 200 mg (n = 13)): 6 (46.2) n (%) | Thrombocytopenia (platelet count decreased) TEAE (Grade 3, 200 mg (n = 13)): 2 (15.4) n (%) | Vomiting TEAE (Grade 3, 200 mg (n = 13)): 0 n (%) | Anemia TEAE (Grade 3, Total (n = 25)): 2 (8.0) n (%) | Blood bilirubin increased TEAE (Grade 3, Total (n = 25)): 1 (4.0) n (%) | Diarrhea TEAE (Grade 3, Total (n = 25)): 4 (16.0) n (%) | Hyponatraemia TEAE (Grade 3, Total (n = 25)): 2 (8.0) n (%) | Leukopenia (white blood cell count decreased) TEAE (Grade 3, Total (n = 25)): 3 (12.0) n (%) | Lung infection TEAE (Grade 3, Total (n = 25)): 1 (4.0) n (%) | Malaise TEAE (Grade 3, Total (n = 25)): 1 (4.0) n (%) | Muscular weakness TEAE (Grade 3, Total (n = 25)): 1 (4.0) n (%) | Neutropenia (neutrophil count decreased) TEAE (Grade 3, Total (n = 25)): 8 (32.0) n (%) | Patients with ≥ 1 TEAE of Grade ≥ 3 (Grade 3, Total (n = 25)): 14 (56.0) n (%) | Thrombocytopenia (platelet count decreased) TEAE (Grade 3, Total (n = 25)): 5 (20.0) n (%) | Vomiting TEAE (Grade 3, Total (n = 25)): 0 n (%) | Anemia TEAE (Grade 4, 150 mg (n = 12)): 0 n (%) | Blood bilirubin increased TEAE (Grade 4, 150 mg (n = 12)): 0 n (%) | Diarrhea TEAE (Grade 4, 150 mg (n = 12)): 0 n (%) | Embolism TEAE (Grade 4, 150 mg (n = 12)): 0 n (%)
